Measurements reported in publication PMC9321909 (British Journal of Haematology, 2022).

Tested on: relapsed/refractory B‐cell malignancies
Test: Anti-tumour activity assessment by disease-specific tumour response criteria
Assay type: in vivo, human (Chinese patients)
How it was run: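 Oral test compound at 320 mg QD or 160 mg BID until progression or unacceptable toxicity. Investigators assessed response every 12 weeks for one year after the first dose, then every 24 weeks. Criteria were iwCLL for CLL, NCI Working Group NHL criteria for SLL, FL, MZL and MCL, and International Workshops on WM criteria for WM. 95% CIs for rates were computed by Clopper–Pearson.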

[1] = part I, 160 mg BID, CLL/SLL (n = 5)
[2] = part I, 160 mg BID, NHL (n = 5)
[3] = part I, 160 mg BID, Total (N = 11)
[4] = part I, 320 mg QD, CLL/SLL (n = 4)
[5] = part I, 320 mg QD, Total (N = 10)

## C=CC(=O)N1CCC([C@@H]2CCNc3c(C(N)=O)c(-c4ccc(Oc5ccccc5)cc4)nn32)CC1 [zanubrutinib]
CLL/SLL (n = 9)
  Best overall response: CR: 3 (33.3) n (%)
  Best overall response: CRi: 0 (0.0) n (%)
  Best overall response: Discontinued prior to first assessment: 0 (0.0) n (%)
  Best overall response: MR: 0 (0.0) n (%)
  Best overall response: PD: 0 (0.0) n (%)
  Best overall response: PR: 5 (55.6) n (%)
  Best overall response: PR‐L: 1 (11.1) n (%)
  Best overall response: Stable disease: 0 (0.0) n (%)
  Best overall response: VGPR: 0 (0.0) n (%)
  Complete response rate: 3 (33.3) n (%)
  Overall response rate: 9 (100.0) n (%)
  Partial response rate (PR or better): 8 (88.9) n (%)
CLL/SLL patients
  median PFS: 44.3 months
FL (n = 26)
  Best overall response: CR: 4 (15.4) n (%)
  Best overall response: CRi: 0 (0.0) n (%)
  Best overall response: Discontinued prior to first assessment: 3 (11.5) n (%)
  Best overall response: MR: 0 (0.0) n (%)
  Best overall response: PD: 4 (15.4) n (%)
  Best overall response: PR: 8 (30.8) n (%)
  Best overall response: PR‐L: 0 (0.0) n (%)
  Best overall response: Stable disease: 7 (26.9) n (%)
  Best overall response: VGPR: 0 (0.0) n (%)
  Complete response rate: 4 (15.4) n (%)
  Overall response rate: 12 (46.2) n (%)
  Partial response rate (PR or better): 12 (46.2) n (%)
MCL (n = 2)
  Best overall response: CR: 1 (50.0) n (%)
  Best overall response: CRi: 0 (0.0) n (%)
  Best overall response: Discontinued prior to first assessment: 0 (0.0) n (%)
  Best overall response: MR: 0 (0.0) n (%)
  Best overall response: PD: 0 (0.0) n (%)
  Best overall response: PR: 0 (0.0) n (%)
  Best overall response: PR‐L: 0 (0.0) n (%)
  Best overall response: Stable disease: 1 (50.0) n (%)
  Best overall response: VGPR: 0 (0.0) n (%)
  Complete response rate: 1 (50.0) n (%)
  Overall response rate: 1 (50.0) n (%)
  Partial response rate (PR or better): 1 (50.0) n (%)
MZL (n = 5)
  Best overall response: CR: 0 (0.0) n (%)
  Best overall response: CRi: 0 (0.0) n (%)
  Best overall response: Discontinued prior to first assessment: 2 (40.0) n (%)
  Best overall response: MR: 0 (0.0) n (%)
  Best overall response: PD: 0 (0.0) n (%)
  Best overall response: PR: 0 (0.0) n (%)
  Best overall response: PR‐L: 0 (0.0) n (%)
  Best overall response: Stable disease: 3 (60.0) n (%)
  Best overall response: VGPR: 0 (0.0) n (%)
  Complete response rate: 0 (0.0) n (%)
  Overall response rate: 0 (0.0) n (%)
  Partial response rate (PR or better): 0 (0.0) n (%)
Total (N = 44)
  Best overall response: CR: 8 (18.2) n (%)
  Best overall response: CRi: 0 (0.0) n (%)
  Best overall response: Discontinued prior to first assessment: 5 (11.4) n (%)
  Best overall response: MR: 0 (0.0) n (%)
  Best overall response: PD: 4 (9.1) n (%)
  Best overall response: PR: 14 (31.8) n (%)
  Best overall response: PR‐L: 1 (2.3) n (%)
  Best overall response: Stable disease: 12 (27.3) n (%)
  Best overall response: VGPR: 0 (0.0) n (%)
  Complete response rate: 8 (18.2) n (%)
  Overall response rate: 23 (52.3) n (%)
  Partial response rate (PR or better): 22 (50.0) n (%)
WM (n = 2)
  Best overall response: CR: 0 (0.0) n (%)
  Best overall response: CRi: 0 (0.0) n (%)
  Best overall response: Discontinued prior to first assessment: 0 (0.0) n (%)
  Best overall response: MR: 0 (0.0) n (%)
  Best overall response: PD: 0 (0.0) n (%)
  Best overall response: PR: 1 (50.0) n (%)
  Best overall response: PR‐L: 0 (0.0) n (%)
  Best overall response: Stable disease: 1 (50.0) n (%)
  Best overall response: VGPR: 0 (0.0) n (%)
  Complete response rate: 0 (0.0) n (%)
  Overall response rate: 1 (50.0) n (%)
  Partial response rate (PR or better): 1 (50.0) n (%)
All 44 patients
  complete response rate (CRR): 18.2%
  overall response rate (ORR): 52.3%
All patients
  median PFS: 16.4 months
All responders
  median DOR (PR‐L or better): 13.9 months
All subtypes, responders (n = 23)
  median time to response: 2.8 months
[1]
  Complete response rate: 2 (40.0) n (%)
  Overall response rate: 5 (100.0) n (%)
  Partial response rate (PR or better): 4 (80.0) n (%)
[2]
  Complete response rate: 1 (20.0) n (%)
  Overall response rate: 3 (60.0) n (%)
  Partial response rate (PR or better): 3 (60.0) n (%)
[3]
  Complete response rate: 3 (27.3) n (%)
  Overall response rate: 8 (72.7) n (%)
  Partial response rate (PR or better): 7 (63.6) n (%)
Part I, 160 mg BID, WM (n = 1)
  Complete response rate: 0 (0.0) n (%)
  Overall response rate: 0 (0.0) n (%)
  Partial response rate (PR or better): 0 (0.0) n (%)
[4]
  Complete response rate: 1 (25.0) n (%)
  Overall response rate: 4 (100.0) n (%)
  Partial response rate (PR or better): 4 (100.0) n (%)
Part I, 320 mg QD, NHL (n = 5)
  Complete response rate: 1 (20.0) n (%)
  Overall response rate: 3 (60.0) n (%)
  Partial response rate (PR or better): 3 (60.0) n (%)
[5]
  Complete response rate: 2 (20.0) n (%)
  Overall response rate: 8 (80.0) n (%)
  Partial response rate (PR or better): 8 (80.0) n (%)
Part I, 320 mg QD, WM (n = 1)
  Complete response rate: 0 (0.0) n (%)
  Overall response rate: 1 (100.0) n (%)
  Partial response rate (PR or better): 1 (100.0) n (%)
Patient 101 016, FL
  Study day at disease progression: Day 162
Patient 102 002, CLL
  Study day at disease progression: Day 672
Patient 102 004, WM
  BOR by investigator: Stable disease
  Study day at disease progression: Day 336
Patient 102 006, CLL
  BOR by investigator: PR‐L
  Study day at disease progression: Day 1345
Patients with CLL/SLL
  CRR: 33.3%
Total population
  median overall survival: not reached
